In ChEMBL document CHEMBL3588770, “Novel spirohydantoin derivative as a potent multireceptor-active antipsychotic and antidepressant agent” (Bioorg Med Chem, 2015):
The source made the active and inactive calls. The calls are words filed in the database; no cut-off is given here.

What follows are compounds tested against T1, 5-hydroxytryptamine receptor 1A (Rattus norvegicus, UniProt P19327) (assay: Displacement of [3H]-8-OH-DPAT from 5-HT1A receptor in rat hippocampal membrane by liquid scintillation analysis). Settings: not given.
T1 sequence (P19327 whole entry): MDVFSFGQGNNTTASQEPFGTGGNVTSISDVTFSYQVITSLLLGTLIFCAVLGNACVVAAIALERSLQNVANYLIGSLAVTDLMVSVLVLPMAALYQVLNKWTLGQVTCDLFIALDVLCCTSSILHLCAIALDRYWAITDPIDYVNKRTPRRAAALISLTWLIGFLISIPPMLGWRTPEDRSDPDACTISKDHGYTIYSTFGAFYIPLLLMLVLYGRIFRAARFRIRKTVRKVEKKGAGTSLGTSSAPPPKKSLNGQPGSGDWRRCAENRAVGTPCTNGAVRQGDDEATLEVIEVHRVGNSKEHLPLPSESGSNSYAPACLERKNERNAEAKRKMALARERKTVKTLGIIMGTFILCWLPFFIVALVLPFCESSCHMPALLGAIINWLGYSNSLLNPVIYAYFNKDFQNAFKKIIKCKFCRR
Assay type: cell membranes, Hippocampus
Procedure, shortened: (§1)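 Native rat membranes were used: hippocampus with [3H]-8-OH-DPAT (170 Ci/mmol) and 5-HT for non-specific binding; cortex with [3H]-ketanserin (88.0 Ci/mmol) and methysergide; hypothalamus with [3H]-5-CT (34.5 Ci/mmol) and 5-HT. Compounds were tested in triplicate at 7–8 concentrations (10⁻¹¹–10⁻⁴ M). Read-out was liquid scintillation counting. Ki came from nonlinear regression with Cheng-Prusoff, as the mean of at least two experiments.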

| Structure (SMILES) | Ki [nM] |
| --- | --- |
| COc1ccccc1N1CCN(CCCCN2C(=O)NC3(CCC(c4ccccc4)CC3)C2=O)CC1 (centres undefined) | 3 |
| O=C1NC2(CCc3ccccc32)C(=O)N1CCCCN1CCN(c2cccc(C(F)(F)F)c2)CC1 (centres undefined) | 6 |
| O=C1NC2(CCCc3ccccc32)C(=O)N1CCCCN1CCN(c2cccc(C(F)(F)F)c2)CC1 (centres undefined) | 5.3 |
| COc1ccccc1N1CCN(CCCCN2C(=O)NC3(CCCCC3c3ccccc3)C2=O)CC1 (centres undefined) | 42 |
| O=C1NC2(CCCc3ccccc32)C(=O)N1CCCCN1CCN(c2ccccc2)CC1 (centres undefined) | 13 |
| O=C1NC2(CCCCC2c2ccccc2)C(=O)N1CCCCN1CCN(c2cccc(Cl)c2)CC1 (centres undefined) | 113 |
| O=C1NC2(CCC(c3ccccc3)CC2)C(=O)N1CCCCN1CCN(c2ccccc2)CC1 (centres undefined) | 35 |
| O=C1NC2(CCCCC2c2ccccc2)C(=O)N1CCCCN1CCN(c2ccccc2)CC1 (centres undefined) | 306 |
| O=C1NC2(CCc3ccccc32)C(=O)N1CCCCN1CCN(c2ccccc2)CC1 (centres undefined) | 75 |
| O=C1NC2(CCC(c3ccccc3)CC2)C(=O)N1CCCCN1CCN(c2cccc(Cl)c2)CC1 (centres undefined) | 30 |
| O=C1NC2(CCC(c3ccccc3)CC2)C(=O)N1CCCCN1CCN(c2cccc(C(F)(F)F)c2)CC1 (centres undefined) | 22 |

The compounds below were run against 5-hydroxytryptamine receptor 7 (Rattus norvegicus, UniProt P32305) (assay: Displacement of [3H]-5-CT from 5-HT7 receptor in rat hypothalamic membrane by liquid scintillation analysis). Settings: not given.
Assay type: cell membranes
Procedure, shortened: as §1

Sequence of 5-hydroxytryptamine receptor 7 (P32305 whole entry): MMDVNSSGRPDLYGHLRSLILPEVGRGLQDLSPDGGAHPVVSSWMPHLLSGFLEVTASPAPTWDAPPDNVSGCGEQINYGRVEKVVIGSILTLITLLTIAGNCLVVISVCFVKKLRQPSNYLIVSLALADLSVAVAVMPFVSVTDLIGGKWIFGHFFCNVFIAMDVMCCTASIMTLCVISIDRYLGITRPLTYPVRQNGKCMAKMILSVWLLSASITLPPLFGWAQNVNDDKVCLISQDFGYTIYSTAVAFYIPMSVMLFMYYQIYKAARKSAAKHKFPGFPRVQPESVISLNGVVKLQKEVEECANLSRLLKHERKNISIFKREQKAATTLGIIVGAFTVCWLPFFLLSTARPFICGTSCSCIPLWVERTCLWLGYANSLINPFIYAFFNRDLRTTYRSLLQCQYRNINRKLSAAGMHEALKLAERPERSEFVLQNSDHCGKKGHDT

| Structure (SMILES) | Ki [nM] |
| --- | --- |
| COc1ccccc1N1CCN(CCCCN2C(=O)NC3(CCC(c4ccccc4)CC3)C2=O)CC1 (centres undefined) | 130 |
| O=C1NC2(CCc3ccccc32)C(=O)N1CCCCN1CCN(c2cccc(C(F)(F)F)c2)CC1 (centres undefined) | 67 |
| O=C1NC2(CCCc3ccccc32)C(=O)N1CCCCN1CCN(c2cccc(C(F)(F)F)c2)CC1 (centres undefined) | 117 |
| COc1ccccc1N1CCN(CCCCN2C(=O)NC3(CCCCC3c3ccccc3)C2=O)CC1 (centres undefined) | 63 |
| O=C1NC2(CCCc3ccccc32)C(=O)N1CCCCN1CCN(c2ccccc2)CC1 (centres undefined) | 116 |
| O=C1NC2(CCCCC2c2ccccc2)C(=O)N1CCCCN1CCN(c2cccc(Cl)c2)CC1 (centres undefined) | 43 |
| O=C1NC2(CCC(c3ccccc3)CC2)C(=O)N1CCCCN1CCN(c2ccccc2)CC1 (centres undefined) | 515 |
| O=C1NC2(CCCCC2c2ccccc2)C(=O)N1CCCCN1CCN(c2ccccc2)CC1 (centres undefined) | 1500 |
| O=C1NC2(CCc3ccccc32)C(=O)N1CCCCN1CCN(c2ccccc2)CC1 (centres undefined) | 93 |
| O=C1NC2(CCC(c3ccccc3)CC2)C(=O)N1CCCCN1CCN(c2cccc(Cl)c2)CC1 (centres undefined) | 768 |
| O=C1NC2(CCC(c3ccccc3)CC2)C(=O)N1CCCCN1CCN(c2cccc(C(F)(F)F)c2)CC1 (centres undefined) | 379 |

What follows are compounds tested on Mus musculus (assay: Antipsychotic activity in ip dosed CD-1 mouse assessed as inhibition of D-amphetamine-induced hyperlocomotor activity). Settings: not given.
Assay type: functional, organism-based
Procedure, shortened: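 Male CD-1 mice, 8-10 per dose. d-Amphetamine was given s.c. 30 min pretest; test compound i.p. 60 min pretest in 1% Tween 80. After 30 min habituation in the activity monitor, ambulation crossings were counted for 1 h, recorded every 5 min.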

| Structure (SMILES) | inhibition |
| --- | --- |
| O=C1CCc2ccc(OCCCCN3CCN(c4cccc(Cl)c4Cl)CC3)cc2N1 [ARIPIPRAZOLE] | Dose-dependent effect |

The compounds below were run on Mus musculus (assay: Antianxiety-like activity in Swiss albino mouse assessed as number of punished crossings at 0.06 to 0.5 mg/kg, ip by four-plate test). Settings: not given.
Assay type: functional, organism-based
Procedure, shortened: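 Four-plate test in male Swiss albino mice, 8-10 per dose, dosed i.p. in Tween 80 vehicle. After 15-s habituation, a 0.8 mA, 0.5 s foot shock was given at each plate crossing, with a 3 s shock-free interval. Punished crossings were counted over a 1-min session.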

| Structure (SMILES) | Activity |
| --- | --- |
| O=C1CCc2ccc(OCCCCN3CCN(c4cccc(Cl)c4Cl)CC3)cc2N1 [ARIPIPRAZOLE] | inactive |

These compounds were tested on Mus musculus (assay: Toxicity in ip dosed CD-1 mouse assessed as minimum dose required for induction of catalepsy by bar test). Settings: in vivo.
Assay type: organism-based
Procedure, shortened: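 Male CD-1 mice, 10 per group, given compound i.p. (1% Tween 80 suspension). Forelimbs were placed on a horizontal rod 4 cm high at 30, 60 and 120 min. Catalepsy was scored up to 3 (≥60 s on bar). Minimum cataleptogenic dose is the lowest dose giving a mean score ≥1 at any of those times.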

| Structure (SMILES) | Activity [mg/kg] |
| --- | --- |
| O=C1CCc2ccc(OCCCCN3CCN(c4cccc(Cl)c4Cl)CC3)cc2N1 [ARIPIPRAZOLE] | 1 |

The compounds below were run on Mus musculus (assay: Toxicity in ip dosed spontaneous locomotor activity CD-1 mouse model assessed as dose required to cause sedation). Settings: in vivo.
Assay type: organism-based
Procedure, shortened: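 CD-1 mice, 8-10 per dose, with compound given i.p. in 1% Tween 80 suspension 60 min before testing. After 30 min habituation in individual cages, ambulation (channel crossings) was counted over 1 h, recorded every 5 min. Mean ± SEM, one-way ANOVA with Bonferroni test.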

| Structure (SMILES) | Activity [mg/kg] |
| --- | --- |
| O=C1CCc2ccc(OCCCCN3CCN(c4cccc(Cl)c4Cl)CC3)cc2N1 [ARIPIPRAZOLE] | 1 |

The compounds below were run on Mus musculus (assay: Anti-depressant like activity in Swiss albino mouse assessed as shortening of immobility time at 0.01 to 0.1 mg/kg, ip by forced swim test). Settings: not given.
Assay type: functional, organism-based

| Structure (SMILES) | inhibition |
| --- | --- |
| O=C1CCc2ccc(OCCCCN3CCN(c4cccc(Cl)c4Cl)CC3)cc2N1 [ARIPIPRAZOLE] | inactive |

These compounds were tested against D(2) dopamine receptor (Rattus norvegicus, UniProt P61169) (assay: Displacement of [3H]spiperone from D2 receptor in rat striatum by liquid scintillation counting analysis). Settings: not given.
Procedure, shortened: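 Rat striatal membranes with [3H]-spiperone. Compounds were tested in triplicate at 7–8 concentrations (10⁻¹¹–10⁻⁴). Ki values were calculated.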

Sequence of D(2) dopamine receptor (P61169 whole entry): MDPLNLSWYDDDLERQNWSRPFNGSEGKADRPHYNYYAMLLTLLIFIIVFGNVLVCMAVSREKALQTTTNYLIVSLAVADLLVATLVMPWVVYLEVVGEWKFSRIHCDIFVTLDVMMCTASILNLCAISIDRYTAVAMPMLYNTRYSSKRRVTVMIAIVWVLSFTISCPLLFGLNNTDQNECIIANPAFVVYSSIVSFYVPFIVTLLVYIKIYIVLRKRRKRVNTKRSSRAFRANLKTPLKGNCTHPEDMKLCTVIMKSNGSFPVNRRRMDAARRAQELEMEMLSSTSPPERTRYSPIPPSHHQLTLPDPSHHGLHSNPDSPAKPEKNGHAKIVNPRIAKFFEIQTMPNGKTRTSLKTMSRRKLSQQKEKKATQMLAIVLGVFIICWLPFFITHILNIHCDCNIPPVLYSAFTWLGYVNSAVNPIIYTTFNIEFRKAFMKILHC

| Structure (SMILES) | Ki [nM] |
| --- | --- |
| COc1ccccc1N1CCN(CCCCN2C(=O)NC3(CCC(c4ccccc4)CC3)C2=O)CC1 (centres undefined) | 79 |
| O=C1NC2(CCc3ccccc32)C(=O)N1CCCCN1CCN(c2cccc(C(F)(F)F)c2)CC1 (centres undefined) | 412 |
| O=C1NC2(CCCc3ccccc32)C(=O)N1CCCCN1CCN(c2cccc(C(F)(F)F)c2)CC1 (centres undefined) | 608 |
| O=C1NC2(CCCc3ccccc32)C(=O)N1CCCCN1CCN(c2ccccc2)CC1 (centres undefined) | 743 |
| O=C1NC2(CCC(c3ccccc3)CC2)C(=O)N1CCCCN1CCN(c2cccc(Cl)c2)CC1 (centres undefined) | > 10000 |
| O=C1NC2(CCC(c3ccccc3)CC2)C(=O)N1CCCCN1CCN(c2cccc(C(F)(F)F)c2)CC1 (centres undefined) | > 10000 |

Each compound was assayed against 5-hydroxytryptamine receptor 2A (Rattus norvegicus, UniProt P14842) (assay: Displacement of [3H]ketanserin from 5-HT2A receptor in rat cortical membrane by liquid scintillation analysis). Settings: not given.
Assay type: cell membranes
Procedure, shortened: as §1

Sequence of 5-hydroxytryptamine receptor 2A (P14842 whole entry): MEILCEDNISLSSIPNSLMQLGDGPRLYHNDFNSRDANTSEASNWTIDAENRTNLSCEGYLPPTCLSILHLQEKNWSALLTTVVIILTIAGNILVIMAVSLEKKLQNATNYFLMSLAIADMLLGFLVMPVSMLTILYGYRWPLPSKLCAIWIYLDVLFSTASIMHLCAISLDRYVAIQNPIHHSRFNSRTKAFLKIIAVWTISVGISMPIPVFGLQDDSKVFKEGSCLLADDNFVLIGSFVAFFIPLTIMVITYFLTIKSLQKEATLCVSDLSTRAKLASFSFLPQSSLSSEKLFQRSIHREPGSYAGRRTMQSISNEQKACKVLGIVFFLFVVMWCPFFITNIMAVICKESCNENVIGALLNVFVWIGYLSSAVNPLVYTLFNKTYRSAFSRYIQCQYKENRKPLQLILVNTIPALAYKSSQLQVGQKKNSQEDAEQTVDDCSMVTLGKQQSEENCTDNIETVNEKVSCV

| Structure (SMILES) | Ki [nM] |
| --- | --- |
| COc1ccccc1N1CCN(CCCCN2C(=O)NC3(CCC(c4ccccc4)CC3)C2=O)CC1 (centres undefined) | 75 |
| O=C1NC2(CCc3ccccc32)C(=O)N1CCCCN1CCN(c2cccc(C(F)(F)F)c2)CC1 (centres undefined) | 87 |
| O=C1NC2(CCCc3ccccc32)C(=O)N1CCCCN1CCN(c2cccc(C(F)(F)F)c2)CC1 (centres undefined) | 157 |
| COc1ccccc1N1CCN(CCCCN2C(=O)NC3(CCCCC3c3ccccc3)C2=O)CC1 (centres undefined) | 498 |
| O=C1NC2(CCCc3ccccc32)C(=O)N1CCCCN1CCN(c2ccccc2)CC1 (centres undefined) | 77 |
| O=C1NC2(CCCCC2c2ccccc2)C(=O)N1CCCCN1CCN(c2cccc(Cl)c2)CC1 (centres undefined) | 171 |
| O=C1NC2(CCC(c3ccccc3)CC2)C(=O)N1CCCCN1CCN(c2ccccc2)CC1 (centres undefined) | 48 |
| O=C1NC2(CCCCC2c2ccccc2)C(=O)N1CCCCN1CCN(c2ccccc2)CC1 (centres undefined) | 414 |
| O=C1NC2(CCc3ccccc32)C(=O)N1CCCCN1CCN(c2ccccc2)CC1 (centres undefined) | 111 |
| O=C1NC2(CCC(c3ccccc3)CC2)C(=O)N1CCCCN1CCN(c2cccc(Cl)c2)CC1 (centres undefined) | 38 |
| O=C1NC2(CCC(c3ccccc3)CC2)C(=O)N1CCCCN1CCN(c2cccc(C(F)(F)F)c2)CC1 (centres undefined) | 122 |
